ChEMBL document CHEMBL3244330, “Structure--activity relationships of n-substituted dopamine and 2-amino-6,7-dihydroxy-1,2,3,4-tetrahydronaphthalene analogues: behavioral effects in lesioned and reserpinized mice” (J Med Chem, 1979)
Active and inactive are the calls of the source. No cut-off for these calls is given here.

What was measured:
[1] = system: Mus musculus; test: Postural effect on caudectomized Swiss albino mouse assessed as latency to onset time of asymmetric postural effect at 90.8 mg/kg, ip; assay type: functional, organism-based; set-up: dose 90.8 mg/kg
How it was run: (§1)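 Male Swiss albino Hale-Stoner mice with a right caudectomy made by suction. A lesion was accepted if the mouse responded to apomorphine 4 weeks after surgery. Compounds were dissolved in 0.9% saline and injected ip at random into groups of six, with a maximum dose of 0.348 mmol/kg. 18 mice were used per compound, and mice were retested after 5–6 day intervals. Onset and duration of the asymmetric posture are reported as mean ± SE from six animals.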

[2] = system: Mus musculus; test: Postural effect on caudectomized Swiss albino mouse assessed as latency to onset time of asymmetric postural effect at 51.9 mg/kg, ip; assay type: functional, organism-based; set-up: dose 51.9 mg/kg
How it was run: (§2)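 Male Swiss albino Hale-Stoner mice with right caudectomy by suction, used if responsive to apomorphine 4 weeks post-lesion. Compound in 0.9% saline given ip, maximum 0.348 mmol/kg. 18 mice per compound in random groups of six, retested after 5–6 day intervals. Onset latency and duration of asymmetric posture recorded; mean ± SE from six animals.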

[3] = system: Mus musculus; test: Reversal of reserpine-induced catalepsy in ip dosed Swiss albino (CD1) mouse; assay type: functional
How it was run: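 Male Swiss albino CD1 mice, 5 weeks old, got reserpine 5 mg/kg ip, then α-MTM 250 mg/kg ip 17 h later, then the test drug ip 4 h after that. Catalepsy was scored by the rubber-stopper test (time to step off the stopper). At least four doses were used, with ≥8 mice per dose. ED50 was taken from a log-probit plot of percent responders against dose.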

[4] = system: Mus musculus; test: Postural effect on caudectomized Swiss albino mouse assessed as time duration of asymmetric posture at 1 mg/kg, ip; assay type: functional; details: route intraperitoneal; how it was run: as §1
[5] = system: Mus musculus; test: Postural effect on caudectomized Swiss albino mouse assessed as latency to onset time of asymmetric postural effect at 1 mg/kg, ip; assay type: functional; details: route intraperitoneal; how it was run: as §1
[6] = system: Mus musculus; test: Postural effect on caudectomized Swiss albino mouse assessed as time duration of asymmetric posture at 30.4 mg/kg, ip; assay type: functional; details: route intraperitoneal; how it was run: as §2
[7] = system: Mus musculus; test: Postural effect on caudectomized Swiss albino mouse assessed as latency to onset time of asymmetric postural effect at 60.8 mg/kg, ip; assay type: functional; details: route intraperitoneal; how it was run: as §2
[8] = system: Mus musculus; test: Postural effect on caudectomized Swiss albino mouse assessed as latency to onset time of asymmetric postural effect at 30.4 mg/kg, ip; assay type: functional; details: route intraperitoneal; how it was run: as §2
[9] = system: Mus musculus; test: Postural effect on caudectomized Swiss albino mouse assessed as time duration of asymmetric posture at 60.8 mg/kg, ip; assay type: functional; details: route intraperitoneal; how it was run: as §2
[10] = system: Mus musculus; test: Postural effect on caudectomized Swiss albino mouse assessed as latency to onset time of asymmetric postural effect at 34.2 mg/kg, ip; assay type: functional; details: route intraperitoneal; how it was run: as §1
[11] = system: Mus musculus; test: Postural effect on caudectomized Swiss albino mouse assessed as time duration of asymmetric posture at 68.4 mg/kg, ip; assay type: functional; details: route intraperitoneal
How it was run: (§3)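 Male Swiss albino Hale-Stoner mice given a right caudectomy by suction. The lesion counted as successful if the mice reacted to apomorphine 4 weeks later. Drug was given ip in 0.9% saline, up to 0.348 mmol/kg, to randomised groups of six, with 5-6 days before reuse. Onset and duration of asymmetric posture are reported as mean ± SE from six animals.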

[12] = system: Mus musculus; test: Postural effect on caudectomized Swiss albino mouse assessed as latency to onset time of asymmetric postural effect at 68.4 mg/kg, ip; assay type: functional; details: route intraperitoneal; how it was run: as §1
[13] = system: Mus musculus; test: Postural effect on caudectomized Swiss albino mouse assessed as time duration of asymmetric posture at 34.2 mg/kg, ip; assay type: functional; details: route intraperitoneal; how it was run: as §1
[14] = system: Mus musculus; test: Postural effect on caudectomized Swiss albino mouse assessed as time duration of asymmetric posture at 32.3 mg/kg, ip; assay type: functional; details: route intraperitoneal; how it was run: as §1
[15] = system: Mus musculus; test: Postural effect on caudectomized Swiss albino mouse assessed as time duration of asymmetric posture at 64.6 mg/kg, ip; assay type: functional; details: route intraperitoneal; how it was run: as §3
[16] = system: Mus musculus; test: Postural effect on caudectomized Swiss albino mouse assessed as latency to onset time of asymmetric postural effect at 32.3 mg/kg, ip; assay type: functional; details: route intraperitoneal; how it was run: as §1
[17] = system: Mus musculus; test: Postural effect on caudectomized Swiss albino mouse assessed as time duration of asymmetric posture at 96.9 mg/kg, ip; assay type: functional; details: route intraperitoneal; how it was run: as §3
[18] = system: Mus musculus; test: Postural effect on caudectomized Swiss albino mouse assessed as latency to onset time of asymmetric postural effect at 64.6 mg/kg, ip; assay type: functional; details: route intraperitoneal; how it was run: as §1
[19] = system: Mus musculus; test: Postural effect on caudectomized Swiss albino mouse assessed as latency to onset time of asymmetric postural effect at 96.9 mg/kg, ip; assay type: functional; details: route intraperitoneal; how it was run: as §1
[20] = system: Mus musculus; test: Postural effect on caudectomized Swiss albino mouse assessed as latency to onset time of asymmetric postural effect at 100.5 mg/kg, ip; assay type: functional, organism-based; set-up: dose 100.5 mg/kg; how it was run: as §1
[21] = system: Mus musculus; test: Postural effect on caudectomized Swiss albino mouse assessed as latency to onset time of asymmetric postural effect at 91.2 mg/kg, ip; assay type: functional, organism-based; set-up: dose 91.2 mg/kg; how it was run: as §2
[22] = system: Mus musculus; test: Postural effect on caudectomized Swiss albino mouse assessed as latency to onset time of asymmetric postural effect at 50 mg/kg, ip; assay type: functional; details: route intraperitoneal; how it was run: as §1
[23] = system: Mus musculus; test: Postural effect on caudectomized Swiss albino mouse assessed as time duration of asymmetric posture at 25 mg/kg, ip; assay type: functional; details: route intraperitoneal; how it was run: as §1
[24] = system: Mus musculus; test: Postural effect on caudectomized Swiss albino mouse assessed as latency to onset time of asymmetric postural effect at 25 mg/kg, ip; assay type: functional; details: route intraperitoneal; how it was run: as §1
[25] = system: Mus musculus; test: Postural effect on caudectomized Swiss albino mouse assessed as time duration of asymmetric posture at 50 mg/kg, ip; assay type: functional; details: route intraperitoneal; how it was run: as §3
[26] = system: Mus musculus; test: Postural effect on caudectomized Swiss albino mouse assessed as latency to onset time of asymmetric postural effect at 102.2 mg/kg, ip; assay type: functional, organism-based; set-up: dose 102.2 mg/kg; how it was run: as §2
[27] = system: Mus musculus; test: Postural effect on caudectomized Swiss albino mouse assessed as latency to onset time of asymmetric postural effect at 56 mg/kg, ip; assay type: functional; details: route intraperitoneal; how it was run: as §1
[28] = system: Mus musculus; test: Postural effect on caudectomized Swiss albino mouse assessed as time duration of asymmetric posture at 28 mg/kg, ip; assay type: functional; details: route intraperitoneal; how it was run: as §1
[29] = system: Mus musculus; test: Postural effect on caudectomized Swiss albino mouse assessed as time duration of asymmetric posture at 56 mg/kg, ip; assay type: functional; details: route intraperitoneal; how it was run: as §3
[30] = system: Mus musculus; test: Postural effect on caudectomized Swiss albino mouse assessed as latency to onset time of asymmetric postural effect at 28 mg/kg, ip; assay type: functional; details: route intraperitoneal; how it was run: as §1
[31] = system: Mus musculus; test: Postural effect on caudectomized Swiss albino mouse assessed as latency to onset time of asymmetric postural effect at 85 mg/kg, ip; assay type: functional, organism-based; set-up: dose 85 mg/kg; how it was run: as §1
[32] = system: Mus musculus; test: Postural effect on caudectomized Swiss albino mouse assessed as latency to onset time of asymmetric postural effect at 26.8 mg/kg, ip; assay type: functional, organism-based; set-up: dose 26.8 mg/kg; how it was run: as §2
[33] = system: Mus musculus; test: Postural effect on caudectomized Swiss albino mouse assessed as latency to onset time of asymmetric postural effect at 107.2 mg/kg, ip; assay type: functional; details: route intraperitoneal; how it was run: as §2
[34] = system: Mus musculus; test: Postural effect on caudectomized Swiss albino mouse assessed as time duration of asymmetric posture at 107.2 mg/kg, ip; assay type: functional; details: route intraperitoneal; how it was run: as §2

## CCCCCNCCc1ccc(O)c(O)c1
[1]
  Activity: inactive

## Oc1ccc(CCN(CCc2ccccc2)CCc2ccccc2)cc1O
[2]
  Activity: inactive

## CN1CCc2cccc3c2[C@H]1Cc1ccc(O)c(O)c1-3.CN1CCc2cccc3c2[C@H]1Cc1ccc(O)c(O)c1-3.Cl.Cl.O [APOMORPHINE HYDROCHLORIDE]
[3]
  ED50: 0.11 mg/kg
[4]
  Time: 12.8 min
[5]
  Time: 4.6 min

## CCCN(CCCc1ccccc1)CCc1ccc(O)c(O)c1.Cl
[3]
  ED50: 9 mg/kg
[6]
  Time: 6.4 min
[7]
  Time: 5.8 min
[8]
  Time: 7.6 min
[9]
  Time: 18.2 min

## CCCCCN(CCC)CCc1ccc(O)c(O)c1.Cl
[3]
  ED50: 8.7 mg/kg
[10]
  Time: 3.7 min
[11]
  Time: 20.6 min
[12]
  Time: 4.2 min
[13]
  Time: 17.4 min

## Br.CCCCN(CCCC)C1CCc2cc(O)c(O)cc2C1 (stereo not given)
[3]
  ED50: 44 mg/kg
[14]
  Time: 1.6 min
[15]
  Time: 8.8 min
[16]
  Time: 1 min
[17]
  Time: 13.7 min
[18]
  Time: 5.3 min
[19]
  Time: 4.1 min

## CC(C)CNCCc1ccc(O)c(O)c1
[20]
  Activity: inactive

## CCCCN(CCc1ccccc1)CCc1ccc(O)c(O)c1
[21]
  Activity: inactive

## CCCCN(CCC)CCc1ccc(O)c(O)c1.Cl
[3]
  ED50: 8.6 mg/kg
[22]
  Time: 3.7 min
[23]
  Time: 6.4 min
[24]
  Time: 3.7 min
[25]
  Time: 25.8 min

## Oc1ccc(CCNCCc2ccccc2)cc1O
[26]
  Activity: inactive

## CCCN(CCc1ccc(O)c(O)c1)Cc1ccccc1.Cl
[3]
  ED50: 21 mg/kg
[27]
  Time: 5.7 min
[28]
  Time: 7.8 min
[29]
  Time: 26.6 min
[30]
  Time: 5.2 min

## CNCCc1ccc(O)c(O)c1
[31]
  Activity: inactive

## CN(CCc1ccccc1)CCc1ccc(O)c(O)c1.Cl
[3]
  ED50: 101 mg/kg
[32]
  Activity: inactive
[33]
  Time: 6.9 min
[34]
  Time: 21.2 min
